This is a sample that favours compounds with a hit; in the whole collection about 9.3% have one here.
Ecoli WT expand: blocks growth of wild type E. coli BW25113; OD600 absorbance; actives 0.15% (n = 98,000); growth inhibition, % at 100 µM;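 active = growth inhibition above about 50% at one test dose, limit read from the data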;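 also: growth measured after 20 h incubation at 37 °C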
PostGolgi ctrl: inhibits growth of the yeast control strain | efflux-deficient yeast background strain, growth absorbance A615, 16 h | inhibition, % at 10 µM | actives 5% (n = 98,000) | AID 738
tolC growth inh: blocks growth of E. coli BW25113 tolC mutant | actives 2.2% (n = 65,000) | OD615 | growth inhibition, % at 10 µM (by protocol);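 active = growth inhibition at or above a cutoff equal to the mean over every tested compound plus 3 SD, cut at about 60% in these data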;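 also: growth measured after 20 h incubation at 37 °C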
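Test system: E. coli BW25113 ΔtolC::kan bacteria | Medium: Kanamycin-containing LB broth (50 µg/mL) | Dosing: One dose of 10 µM final | Times: 20 h incubation with compound, 37 °C | Detection: Optical density read at 615 nm | Read-out basis: Percent growth inhibition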
PostGolgi yeast: growth inhibition of a yeast mutant, post-Golgi transport screen. post-Golgi transport phenotypic cell assay. inhibition, % at 10 µM. actives 0.9% (n = 98,000);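 also: yeast cells grown in 1536-well plates; yeast grown about 18 h at 30C before absorbance read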
DAT uptake mod: changed human dopamine transporter uptake under cocaine IC80 | LLC-PK1 hDAT cells, [14C]-dopamine uptake with cocaine IC80; actives deviate in either direction | B-score at 10 µM | actives 1.3% (n = 110,000) | AID 449768;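 active = Z score or B-score, a plate-position-corrected score, falls beyond the plate's 99.7% confidence bounds, in either direction; inactive = both scores lie inside the 99.7% bounds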
D1 mod: D1 dopamine receptor (human) allosteric modulation | P21728 | HEK293 D1, CRE-luciferase, dopamine EC30 potentiation; actives deviate in either direction | B-score at 10 µM | actives 5.9% (n = 58,000) | AID 641;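 active = luminescence count or its row- and column-corrected plate score outside the 99.7% band of the plate's sample wells, on either side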
Target sequence (P21728 whole entry, looked up): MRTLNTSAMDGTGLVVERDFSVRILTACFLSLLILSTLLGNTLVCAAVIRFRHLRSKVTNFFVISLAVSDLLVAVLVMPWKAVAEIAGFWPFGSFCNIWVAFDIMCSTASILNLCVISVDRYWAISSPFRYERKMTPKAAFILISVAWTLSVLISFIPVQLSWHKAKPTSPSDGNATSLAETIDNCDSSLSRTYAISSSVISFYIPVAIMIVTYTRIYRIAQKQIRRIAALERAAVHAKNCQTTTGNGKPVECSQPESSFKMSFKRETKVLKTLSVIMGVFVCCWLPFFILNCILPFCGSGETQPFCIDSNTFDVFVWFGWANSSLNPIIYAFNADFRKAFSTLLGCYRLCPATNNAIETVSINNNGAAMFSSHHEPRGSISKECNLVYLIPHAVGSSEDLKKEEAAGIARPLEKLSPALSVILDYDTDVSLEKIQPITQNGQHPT
D1 PAM confirm: confirmation of human D1 dopamine receptor allosteric modulators; AID 642; shares compounds with D1 mod; HEK293 D1 CRE-luciferase, dopamine EC30 potentiation; hits give high values; actives 88% (n = 2,200); luminescence at 10 µM;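 active = luminescence in either of two replicates above the same-plate mean plus 3 SD of the low-dose dopamine control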
D1 no dopamine: D1 (human) signaling in absence of dopamine | shares compounds with D1 mod | HEK293 D1 CRE-luciferase, luminescence, no dopamine; hits give high values | luminescence at 10 µM | actives 0.8% (n = 1,900) | AID 646; in the data active = luminescence above about 3900
Isoprot counter: isoproterenol response counter-screen activity for D1 modulators. shares compounds with D1 mod. HEK293 D1 CRE-luciferase, isoproterenol EC30 counter-screen. calls only at 10 µM. actives 63% (n = 2,200). AID 647;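 active = luminescence in either replicate above plate mean of wells with a partly effective reference agonist dose plus 3 SD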;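 also: isoproterenol raises cAMP through native beta-adrenoceptor Gs so signal bypasses D1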
Of the large screens only hits and unclear results are named; the others gave an inactive call (follow-up assays come after a bar, where shown). Rule as the data show it, unless noted: active = inhibition above about 30%; inactive = the rest.

N#CCOc1nc(N2CCOCC2)nc(N2CCOCC2)n1	none
O=C(c1cccc(F)c1)N1CCN(Cc2ccco2)CC1	D1 mod 3.94 | D1 PAM confirm inactive | D1 no dopamine inactive | Isoprot counter inactive
COc1cccc(OC)c1OCCCSc1nc(C)cc(=O)[nH]1	none
CCc1nc2ccccc2c(C(=O)OCC(=O)NCc2ccco2)c1C	D1 mod 4.36 | D1 PAM confirm 8196 | D1 no dopamine inactive | Isoprot counter inactive
O=C(CSc1nc(-c2ccccc2)cc(C(F)(F)F)n1)N1CCOCC1	none (no result: tolC growth inh, D1 mod)
CC1CCN(C(=O)CSc2nnc(CSc3ncccn3)n2C)CC1	none
COC(=O)C1=C(CCc2ccccc2)NC(=O)NC1c1ccc([N+](=O)[O-])cc1 (stereo not drawn)	none (no result: Ecoli WT expand, PostGolgi ctrl, tolC growth inh, PostGolgi yeast, D1 mod)
COc1cc(Br)cc(-c2nc3c(c(=O)[nH]c(=O)n3Cc3ccccc3)n2C)c1O	D1 mod 8.2 | D1 PAM confirm 26460 | D1 no dopamine inactive | Isoprot counter active
Nc1nc2n(n1)C(c1ccccc1)CC(c1ccc(F)cc1)N2 (stereo not drawn)	D1 mod 6 | D1 PAM confirm 11012 | D1 no dopamine inactive | Isoprot counter inactive
O=C(O)c1ccc2c(c1)C(=O)N(c1ccc(Cl)cn1)C2=O	none
COc1cc2c(cc1OC)C1=C(C#N)CC/C(=N\S(=O)(=O)c3ccccc3)N1CC2	D1 mod 8.72 | D1 PAM confirm 18960 | Isoprot counter active
CC(C)(C)n1ncc2c(=O)n(Cc3c(F)cccc3Cl)cnc21	D1 mod 5.98 | D1 PAM confirm 9180 | D1 no dopamine inactive | Isoprot counter active
c1cc2c(cc1C1=Nn3c(nnc3C3CCCCC3)SC1)OCO2	D1 mod 28 | D1 PAM confirm 25488 | D1 no dopamine inactive | Isoprot counter active
COc1ccc(-c2cc(C(F)(F)F)nc(SCC(=O)N3CCOCC3)n2)cc1OC	D1 mod 22.9 | D1 PAM confirm 16556 | D1 no dopamine inactive | Isoprot counter active
COc1ccccc1-c1cc(-c2cc(Cl)ccc2O)n[nH]1	none (no result: D1 mod)
COc1ccc(-c2cc(C(=O)N3CCCCC3)no2)cc1OC	D1 mod 9.48 | D1 PAM confirm 14812 | Isoprot counter active
COCCNC(=O)CSc1nc(-c2ccc(OC)c(OC)c2)cc(C(F)(F)F)n1	D1 mod 9.35 (no result: tolC growth inh) | D1 PAM confirm 12172 | D1 no dopamine inactive | Isoprot counter active
CC(=O)Nc1c(C(=O)C2CC2)oc2ccccc12	D1 mod 8.31 | D1 PAM confirm 13456 | D1 no dopamine inactive | Isoprot counter active
CCCn1nc(NC(=O)c2ccncc2)c2cc3ccccc3nc21	D1 mod 8.38 | D1 PAM confirm 12660 | Isoprot counter active
Cc1ccc(C2=NOC(C)(c3nnc(-c4ccc(Cl)cc4)o3)C2)cc1 (stereo not drawn)	none (no result: Ecoli WT expand, PostGolgi ctrl, tolC growth inh, PostGolgi yeast, D1 mod)
COC(=O)c1sccc1NC(=O)c1ccncc1	D1 mod 11.1 | D1 PAM confirm 14580 | D1 no dopamine inactive | Isoprot counter active
O=C(Cc1cccs1)N1CCCC(c2nc3c(nnn3Cc3ccc(F)cc3)c(=O)[nH]2)C1 (stereo not drawn)	none
C=CCNc1nc2c3ccccc3n(C(C)=O)c2s1	D1 mod 6.2 | D1 PAM confirm 7816 | D1 no dopamine inactive | Isoprot counter active
c1ccc(C2CC(c3ccccc3)n3ncnc3N2)cc1 (stereo not drawn)	D1 mod 4.4 | D1 PAM confirm 6308 | D1 no dopamine inactive | Isoprot counter inactive
Cc1occc1C(=O)n1cnc2ccccc21	none
COc1ccccc1S(=O)(=O)Cc1ccc(C(=O)NCCN2CCCCCC2)o1	none
O=S(=O)(Nc1cc(Cl)ccc1N1CCCCC1)c1cccs1	tolC growth inh 62.0, D1 mod 28.6 | D1 PAM confirm 7016 | D1 no dopamine inactive | Isoprot counter inactive
COc1ccc(-c2noc(CN(C(=O)c3ccc(OC(C)=O)cc3)C(C)C)n2)cc1OC	D1 mod 3.88 | D1 PAM confirm 7848 | D1 no dopamine inactive | Isoprot counter active
COc1ccc(N2C(=O)CSC2c2ccc3c(c2)OCO3)cc1 (stereo not drawn)	none
O=C(c1ccco1)N1CCN(Cc2cccc(F)c2)CC1	none
O=c1c2ccccc2nc(-c2ccco2)n1Cc1ccccc1	D1 mod 7.79 | D1 PAM confirm 19492 | D1 no dopamine inactive | Isoprot counter active
CCOc1ccc2cc(C#N)c(SCC(=O)N3CCC(C)CC3)nc2c1	D1 mod 7.23 | D1 PAM confirm 6372 | D1 no dopamine inactive | Isoprot counter active
N/C(=N\OC(=O)CCC1CCCCC1)c1ccc([N+](=O)[O-])cc1	none (no result: tolC growth inh, DAT uptake mod, D1 mod)
COc1ccc(C(=O)CSc2nnc(CNc3ccc(C)cc3C)n2Cc2ccco2)cc1	none
CCCCc1nc2n[nH]c(N)c2c2c1CCCC2	D1 mod 21 | D1 PAM confirm 20280 | D1 no dopamine inactive | Isoprot counter active
N#C/C(=C(/O)CSc1ccccc1C(=O)O)c1nc2ccccc2s1	none (no result: tolC growth inh, D1 mod)
CCOc1ccc2nc(-c3ccccc3)[nH]c2c1	none
CCOC(=O)c1nn(-c2ccccc2)c(=O)c2c(N)scc12	D1 mod 6.25 | D1 PAM confirm 16104 | D1 no dopamine inactive | Isoprot counter active
Cc1ccc2c(c1)-c1c(ssc1=S)C(C)(C)N2C(=O)CSc1nncn1C	D1 mod 3.8 | D1 PAM confirm 11288 | D1 no dopamine inactive | Isoprot counter inactive
CC(C)CCSc1nc2c(c(=O)[nH]c(=O)n2C)n1CCc1ccccc1	D1 mod 2.6 | D1 PAM confirm 15840 | D1 no dopamine inactive | Isoprot counter active
COc1cccc(CNC(=O)C(=O)NCC2CCCO2)c1 (stereo not drawn)	none (no result: Ecoli WT expand, PostGolgi ctrl, tolC growth inh, PostGolgi yeast, D1 mod)
COCCCNC(=O)C(C#N)c1nc2ccccc2nc1N1CCCC1 (stereo not drawn)	D1 mod 12.1 | D1 PAM confirm 18008 | D1 no dopamine inactive | Isoprot counter active
CC1CCN(c2ccc(/C=N/n3nnnc3N)cc2[N+](=O)[O-])CC1	none (no result: tolC growth inh, D1 mod)
O=C(c1ccccc1)c1c[nH]c(C(=O)NCCCn2ccnc2)c1	none (no result: tolC growth inh, D1 mod)
CC(=O)C(C(C)=O)c1c(Cl)c(O)c(O)c2c(C(=O)c3ccccc3)coc12	none
c1ccc2[nH]c(CN3CCN(c4ncnc5c4oc4ccccc45)CC3)nc2c1	D1 mod 9.59 | D1 PAM confirm 14816 | Isoprot counter active
